Source: paper PMC7709506 (ESMO Open, 2020)

Tests used:
[1] = tested on: cell lines with increased FGFR activity; conditions: cell lines with increased FGFR activity and known dependency on FGFR signalling; cited from earlier work
[2] = tested on: UGT1A1; conditions: human liver microsomes; cited from earlier work
[3] = Plasma pharmacokinetics after single and multiple dosing; type: in vivo, human; conditions: for Accumulation ratio, geometric mean (CV %): AUC0–last day 15 / day 1; for Mean (SD) metabolite to parent ratio: ORM-21444 AUC0–last / ODM-203 AUC0–last
Outline: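 Oral once-daily test compound. Capsule single dose on day 1 after a low-phosphate light breakfast. In tablet cohorts, one capsule dose was followed a week later by continuous daily tablets from 200 mg. Plasma sampled on day 1 and day 8 or 15 predose and 0.1–24 h post-dose, plus predose from day 8. Cmax, Tmax and AUC0–last (linear trapezoidal) were log-transformed. Accumulation = day 15/day 1 AUC; metabolite ratio = metabolite/parent AUC.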

[4] = tested on: FGFR and VEGFR pathways; assay: Soluble biomarkers of FGFR and VEGFR pathways; parameters: species or system human; conditions: in vivo
Outline: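 Plasma FGF23, sVEGFR2, sVEGFR1, VEGF, FGF2 and PGF were sampled at baseline, day 8 and day 29 during oral test compound dosing and analysed in batches during or at study end. Values are expressed as percentage change from baseline (day 1 predose).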

[5] = tested on: advanced or metastatic solid tumours; assay: Preliminary antitumour activity; type: in vivo, human

Cn1cc(-c2ccc3c(c2)ncn3-c2cc(NS(=O)(=O)C3CC3)cc(-c3ccc(F)cc3F)c2)cn1 [ODM-203]
cell proliferation [1]: suppresses cell proliferation
IC50 [2]: 0.1 µM
interindividual variability of steady-state AUC (coefficient of variation) ([3]; 400 mg tablet group at day 15): 90%
Accumulation ratio, geometric mean (CV %) ([3]; tablet 200 mg (n=3)): 2.3 (23)
Accumulation ratio, geometric mean (CV %) ([3]; tablet 300 mg (n=3)): 2.3 (123)
Accumulation ratio, geometric mean (CV %) ([3]; tablet 400 mg (n=24)): 5.5 (76)
Mean (SD) metabolite to parent ratio ([3]; tablet 200 mg, Day 1 (n=3)): 0.043 (0.022)
Mean (SD) metabolite to parent ratio ([3]; tablet 200 mg, Day 15 (n=3)): 0.085 (0.043)
Mean (SD) metabolite to parent ratio ([3]; tablet 300 mg, Day 1 (n=3)): 0.061 (0.030)
Mean (SD) metabolite to parent ratio ([3]; tablet 300 mg, Day 15 (n=3)): 0.094 (0.004)
Mean (SD) metabolite to parent ratio ([3]; tablet 400 mg, Day 1 (n=25)): 0.048 (0.034)
Mean (SD) metabolite to parent ratio ([3]; tablet 400 mg, Day 15 (n=24)): 0.117 (0.031)
average Tmax in different cohorts ([3]; after a single dose): 6 to 10 h
individual Tmax range ([3]; after a single dose): 3 to 24 h
average accumulation ratios ([3]; based on AUC0–last, different cohorts): 2.3–5.5
tablet formulation compared with capsule formulation ([3]; in vivo): higher exposure and lower variability
AUC ratio (metabolite ORM-21444 to ODM-203) ([3]; steady state): less than 0.15
half-life ([3]; suggested by accumulation ratios, different cohorts): 30 to 70 h
Cmax, geometric mean (CV %) ([3]; tablet 200 mg, Day 1 (n=3)): 1539 (9) ng/mL
Median (min, max) Tmax ([3]; tablet 200 mg, Day 1 (n=3)): 8.0 (7.7 to 11.1) h
Cmax, geometric mean (CV %) ([3]; tablet 200 mg, Day 15 (n=3)): 3118 (28) ng/mL
Mean (SD) Caverage ([3]; tablet 200 mg, Day 15 (n=3)): 2560 (719) ng/mL
Median (min, max) Tmax ([3]; tablet 200 mg, Day 15 (n=3)): 8.0 (6.0 to 11.2) h
Cmax, geometric mean (CV %) ([3]; tablet 300 mg, Day 1 (n=3)): 2608 (46) ng/mL
Median (min, max) Tmax ([3]; tablet 300 mg, Day 1 (n=3)): 6.0 (4.1 to 6.1) h
Cmax, geometric mean (CV %) ([3]; tablet 300 mg, Day 15 (n=3)): 4906 (148) ng/mL
Mean (SD) Caverage ([3]; tablet 300 mg, Day 15 (n=3)): 5652 (5460) ng/mL
Median (min, max) Tmax ([3]; tablet 300 mg, Day 15 (n=3)): 6.1 (3.1 to 8.7) h
Cmax, geometric mean (CV %) ([3]; tablet 400 mg, Day 1 (n=25)): 1933 (49) ng/mL
Median (min, max) Tmax ([3]; tablet 400 mg, Day 1 (n=25)): 6.3 (3.1 to 24.7) h
Cmax, geometric mean (CV %) ([3]; tablet 400 mg, Day 15 (n=24)): 9070 (81) ng/mL
Mean (SD) Caverage ([3]; tablet 400 mg, Day 15 (n=24)): 8928 (5148) ng/mL
Median (min, max) Tmax ([3]; tablet 400 mg, Day 15 (n=24)): 6.0 (0.0 to 23.3) h
percentage mean changes in soluble markers FGF23, VEGFR2, VEGF and PGF [4]: appeared to be dose dependent
overall response rate ([5]; RECIST, all evaluable (7/76 patients)): 9.2%
disease control rate ([5]; all evaluable): 57.9%
median progression-free survival ([5]; non-FGFR patients): 12.4 weeks
disease control rate ([5]; non-FGFR tumours): 52.3%
overall response rate ([5]; non-FGFR tumours (3/44)): 6.8%
patients without disease progression at 16 weeks ([5]; non-FGFR tumours (16/42)): 38.1%
patients without disease progression at 16 weeks ([5]; overall (24/71)): 33.8%
median progression-free survival ([5]; patients with FGFR aberration(s)): 16.1 weeks
disease control rate ([5]; tumours with FGFR aberrations): 65.6%
overall response rate ([5]; tumours with FGFR aberrations (4/32)): 12.5%
patients without disease progression at 16 weeks ([5]; tumours with FGFR aberrations (8/29)): 27.6%
